Data on one compound can be found in ChEMBL document CHEMBL1165989, “Characterization of pseudacyclins A-E, a suite of cyclic peptides produced by Pseudallescheria boydii” (J Nat Prod, 2010).

Active and inactive are the calls of the source. The calls are words filed in the database; no cut-off is given here.

Experiment [1] relates to Escherichia coli. As to the kind of experiment: Antimicrobial activity against Escherichia coli. Type of experiment: functional, organism-based.
The subject of experiment [2] is Pichia kudriavzevii. The experiment can be described thus: Antimicrobial activity against Candida krusei. It counts as functional, organism-based.
Experiment [3] relates to Enterococcus faecalis. The experiment can be described thus: Antimicrobial activity against Enterococcus faecalis. It counts as functional, organism-based.
The subject of experiment [4] is Candida albicans. As to the kind of experiment: Antimicrobial activity against Candida albicans. It counts as functional, organism-based.
Experiment [5] is described as follows: Inhibition of NO synthase activity in mouse B10R cells assessed as LPS-induced NO production after 24 hrs. Type of experiment: cell-based. Summed up:
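B10R macrophages stimulated with […] (0.5 µg/mL). NO-synthase activity was read as NO2- production over 24 h, and an IC50 was derived.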

The test system of experiment [6] is Streptococcus pyogenes. As to the kind of experiment: Antimicrobial activity against Streptococcus hemolyticus. Type of experiment: functional, organism-based.
Experiment [7] concerns Candida parapsilosis. The experiment can be described thus: Antimicrobial activity against Candida parapsilosis. It counts as functional, organism-based.
The test system of experiment [8] is Candida tropicalis. As to the kind of experiment: Antimicrobial activity against Candida tropicalis. It counts as functional, organism-based.
Experiment [9] is described as follows: Cytotoxicity against resting human lymphocytes by MTT assay. The conditions noted are these: Lymphocyte. It counts as cell-based.
Experiment [10] concerns Staphylococcus aureus. As to the kind of experiment: Antimicrobial activity against Staphylococcus aureus. It counts as functional, organism-based.
Experiment [11] can be described thus: Cytotoxicity against mitogen-activated human lymphocytes by MTT assay. It counts as cell-based. The conditions noted are these: Lymphocyte.

By IC50 is commonly meant the concentration that gives 50% inhibition. For the compound `CC[C@H](C)[C@H](NC(C)=O)C(=O)N[C@H]1CCCNC(=O)[C@H]([C@@H](C)CC)NC(=O)[C@H]([C@@H](C)CC)NC(=O)[C@@H]2CCCN2C(=O)[C@@H](Cc2ccccc2)NC1=O` [PSEUDACYCLIN A], the inhibition result in experiment [1], in experiment [2], in [3], in experiment [4], in experiment [6] and in experiment [7] was “inactive” in each case. Also, the inhibition entry in experiment [8] and in experiment [10] was “inactive” throughout. The IC50 amounted to 41.4 µM in experiment [5], 32 µM in experiment [9] and 12.9 µM in experiment [11].
